Experimental data from publication PMC9008867 (Therapeutic Advances in Medical Oncology, 2022).

Experiments:
[1] = system: Asian patients with advanced or metastatic malignancies; assay: Adverse events; assay type: in vivo, human; conditions: Schedule 1; patients n (%)
Procedure, shortened: (§1)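 Test compound given orally by schedule. Schedule 1: Mon/Thu, 28-day cycle. Schedule 2: Mondays weekly, 28-day cycle. Schedule 3: Mon/Wed for 2 of 3 weeks, 21-day cycle. Schedule 4: Mon/Wed/Fri, 28-day cycle. All patients received anorexia/nausea prophylaxis. AEs were recorded up to 30 days after the last dose and graded every 2 weeks for cycles 1–2, then every 4 weeks.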

[2] = system: Asian patients with advanced or metastatic malignancies; assay: Adverse events; assay type: in vivo, human; conditions: Schedule 3; patients n (%)
Procedure, shortened: as §1

[3] = system: metastatic triple-negative breast cancer; conditions: 10 heavily pretreated patients; cited from earlier work
[4] = system: Asian patients with advanced or metastatic malignancies; assay: Adverse events; assay type: in vivo, human; conditions: Schedule 4; patients n (%)
Procedure, shortened: as §1

[5] = system: Asian patients with advanced or metastatic malignancies; assay: Phase 1a 3 + 3 dose escalation: DLT, MTD, RP2D, tolerability, deaths; assay type: in vivo, human
Procedure, shortened: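 Modified 3+3 design: ≥3 patients per cohort, expanded to six after one DLT; DLTs were assessed in cycle 1. DLT was possibly drug-related grade ≥3 nonhaematological toxicity (not reversible asymptomatic electrolyte changes or hair loss). Haematological DLT: grade 4 neutropenia ≥7 days, febrile neutropenia, or grade ≥3 thrombocytopenia with bleeding. 2/6 DLTs set the MTD; RP2D was the next lower level. Deaths were counted within 30 days of last dose.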

[6] = Schedule 2, 70 mg/m^2 once a week, six patients
[7] = Schedule 3, 50 mg/m^2, subsequent four patients

Structure (SMILES): O=C(/C=C\n1cnc(-c2cc(C(F)(F)F)cc(C(F)(F)F)c2)n1)NNc1cnccn1 [selinexor]
- Anaemia, Any grade [1]: 1 (16.6) %
- Anorexia, Any grade [1]: 4 (66.6) %
- Dehydration, Any grade [1]: 1 (16.6) %
- Diarrhoea, Any grade [1]: 2 (33.3) %
- Fatigue, Any grade [1]: 6 (100) %
- Hypokalaemia, Any grade [1]: 2 (33.3) %
- Hypomagnesemia, Any grade [1]: 1 (16.6) %
- Hyponatremia, Any grade [1]: 6 (100) %
- Nausea, Any grade [1]: 1 (16.6) %
- Thrombocytopenia, Any grade [1]: 2 (33.3) %
- Vomiting, Any grade [1]: 1 (16.6) %
- Weight loss, Any grade [1]: 1 (16.6) %
- Abdominal discomfort, Any grade [2]: 3 (20) %
- Abdominal discomfort, G1/G2 [2]: 3 (20) %
- Anaemia, Any grade [2]: 3 (20) %
- Anorexia, Any grade [2]: 11 (73.33) %
- Conjunctivitis, Any grade [2]: 1 (6.66) %
- Constipation, Any grade [2]: 1 (6.66) %
- Dehydration, Any grade [2]: 2 (13.33) %
- Diarrhoea, Any grade [2]: 5 (33.33) %
- Dry skin, Any grade [2]: 1 (6.66) %
- Dysgeusia, Any grade [2]: 2 (13.33) %
- Edema, Any grade [2]: 1 (6.66) %
- Fatigue, Any grade [2]: 13 (86.66) %
- Giddiness, Any grade [2]: 2 (13.33) %
- Hypocalcaemia, Any grade [2]: 1 (6.66) %
- Hypokalaemia, Any grade [2]: 4 (26.66) %
- Hypomagnesemia, Any grade [2]: 6 (40) %
- Hyponatremia, Any grade [2]: 13 (86.66) %
- Hypophosphatemia, Any grade [2]: 6 (40) %
- Increased flatulence, Any grade [2]: 1 (6.66) %
- Increased flatulence, G1/G2 [2]: 1 (6.66) %
- Lethargy, Any grade [2]: 1 (6.66) %
- Nausea, Any grade [2]: 4 (26.66) %
- Thrombocytopenia, Any grade [2]: 4 (26.66) %
- Vomiting, Any grade [2]: 5 (33.33) %
- Weight loss, Any grade [2]: 4 (26.66) %
- objective responses [3]: did not result in any objective responses
- Abdominal discomfort, Any grade [4]: 2 (18.18) %
- Abdominal discomfort, G1/G2 [4]: 2 (18.18) %
- Anaemia, Any grade [4]: 3 (27.27) %
- Anorexia, Any grade [4]: 5 (45.45) %
- Cataract, Any grade [4]: 1 (9.09) %
- Diarrhoea, Any grade [4]: 4 (36.36) %
- Dysgeusia, Any grade [4]: 2 (18.18) %
- Dyspnoea/Shortness of breath, Any grade [4]: 3 (27.27) %
- Dyspnoea/Shortness of breath, G1/G2 [4]: 2 (18.18) %
- Dyspnoea/Shortness of breath, G3/G4 [4]: 1 (9.09) %
- Fatigue, Any grade [4]: 11 (100) %
- Hypocalcaemia, Any grade [4]: 1 (9.09) %
- Hypokalaemia, Any grade [4]: 1 (9.09) %
- Hypomagnesemia, Any grade [4]: 3 (27.27) %
- Hyponatremia, Any grade [4]: 10 (90.90) %
- Hypophosphatemia, Any grade [4]: 1 (9.09) %
- Nausea, Any grade [4]: 2 (18.18) %
- Neutropenia, Any grade [4]: 1 (9.09) %
- Thrombocytopenia, Any grade [4]: 6 (54.54) %
- Vomiting, Any grade [4]: 2 (18.18) %
- Weight loss, Any grade [4]: 3 (27.27) %
- tolerability ([5]; 40 mg/m^2 given 2 out of 3 weeks, Asian patient cohort): most tolerable
- DLTs ([5]; Schedule 1, 40 mg/m^2 twice-a-week continuous, six patients): no DLTs were observed
- patients with DLTs ([5]; Schedule 2, 50 mg/m^2 once a week, three patients): none of the three patients
- DLTs ([5]; Schedule 2, 60 mg/m^2 once a week, three patients): did not show any DLTs
- patients with grade 3 fatigue that persisted for more than 5 days ([5]; Schedule 2, 70 mg/m^2 once a week, additional four patients): one patient
- patients with grade 3 thrombocytopenia [5, 6]: one patient
- patients with grade 3 vomiting [5, 6]: one patient
- patients developing DLTs ([5]; Schedule 3, 40 mg/m^2 twice a week 2 out of 3 weeks): 0/3
- patients with G3 fatigue ([5]; Schedule 3, 50 mg/m^2, first six patients): one out of six patients
- patients with G3 dehydration from loss of appetite [5, 7]: One out of the subsequent four patients
- patients with G3 hyponatremia [5, 7]: one other patient
- patients with G3 diarrhoea and G3 syncope ([5]; Schedule 4, 16 mg/m^2 three times a week continuous): two out of five patients
- patients developing DLTs (G3 fatigue and G3 septicaemia) ([5]; Schedule 4, 20 mg/m^2 three times a week continuous): two out of six patients
- tolerability of schedule ([5]; Schedule 4, three-times-a-week continuous dosing): deemed intolerable
- deaths within 30 days of the last study drug administration ([5]; phase 1a cohort, none related to the study drug): eight
- RP2D, flat dose ([5]; twice a week with a 1-week drug holiday every 3-week cycle): 60 mg
